Experimental data taken from paper PMC6221542 (Science Advances, 2018).

Tests used:
[1] = test system: methylated H3K9 and H3K27 peptides; test: Peptide microarray, chromodomain binding profile; design: species or system human; details: cluster 3 = H3K9 peptides with different PTMs
Method in brief: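 Array of 467 unmodified and modified peptides (desalted, mass-spectrometry checked) printed in triplicate spots on glass slides and probed with chromodomain proteins. Signal intensities converted to z scores per chromodomain using all its intensities: z = (x − mean)/SD. Hierarchical clustering grouped chromodomains into three categories and peptides into six clusters by binding preference.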

H4K20me1 = test: Peptide microarray, chromodomain binding to H4K20me1; design: species or system human; details: no dsDNA in binding buffer
Method in brief: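 Custom array of 467 unmodified and modified peptides (synthesized, desalted, mass-spec checked), each spotted in triplicate on glass slides. Chromodomain proteins were bound to the printed array and analyzed by a previously described protocol. The CBX1 mutant chromodomain was instead screened on a commercial modified-histone peptide array.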

B1: MS3L1: MS3L1 chromodomain, cloned sequence 29-94 (protein, UniProt Q8N5Y2 29-94, looked up, fragment)
chain: VLYDAKIVDVIVGKDEKGRKIPEYLIHFNGWNRSWDRWAAEDHVLRDTDENRRLQRKLARKAVARL
modifications: chromodomain
interaction with peptide cluster 3 (in words) [1]: lacked significant interaction with cluster 3 | interaction with H4K20me1 (in words) (H4K20me1): did not show interaction with this mark
